The results in this text go back to ChEMBL document CHEMBL3576776, “3-Nitroasterric Acid Derivatives from an Antarctic Sponge-Derived Pseudogymnoascus sp. Fungus” (2015).

In one experiment the test system is Candida albicans. Description: Antifungal activity against Candida albicans ATCC64124. It counts as functional. The procedure, abridged:
(§1)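 Compounds serially diluted twofold in DMSO to give 10 concentrations starting at 64 μg/mL; bacterial and fungal strains exposed by previously described methods. MIC taken as lowest concentration inhibiting ≥95% of growth after overnight incubation. Data processed to give MIC; assay robustness RZ′ factor 0.89–0.97 across experiments.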
`COC(=O)c1c(Oc2cc(C)cc(O)c2C(=O)OCC(C)C(=O)O)c(OC)cc(O)c1[N+](=O)[O-]` (configuration not stated): the MIC95 is above 64 µg/mL.

Compound `COC(=O)c1c(Oc2cc(C)cc(O)c2C(=O)OC(C)C(=O)O)c(OC)cc(O)c1[N+](=O)[O-]` (configuration not stated) gave an MIC95 above 64 µg/mL.

In turn, `COC(=O)c1c(Oc2cc(C)cc(O)c2C(=O)OCC(C)C(=O)OC)c(OC)cc(O)c1[N+](=O)[O-]` (configuration not stated) displayed an MIC95 above 64 µg/mL.

`COC(=O)c1c(Oc2cc(C)cc(O)c2C(=O)O)c(OC)cc(O)c1[N+](=O)[O-]` yielded an MIC95 above 64 µg/mL.

A further experiment concerns Escherichia coli. Description: Antibacterial activity against Escherichia coli MB2884. Format: functional. The procedure, abridged: as §1
On to `COC(=O)c1c(Oc2cc(C)cc(O)c2C(=O)OCC(C)C(=O)O)c(OC)cc(O)c1[N+](=O)[O-]` (configuration not stated), for which the MIC95 was above 64 µg/mL.

The compound `COC(=O)c1c(Oc2cc(C)cc(O)c2C(=O)OC(C)C(=O)O)c(OC)cc(O)c1[N+](=O)[O-]` (configuration not stated) yielded an MIC95 above 64 µg/mL.

The compound `COC(=O)c1c(Oc2cc(C)cc(O)c2C(=O)OCC(C)C(=O)OC)c(OC)cc(O)c1[N+](=O)[O-]` (configuration not stated) came in with an MIC95 above 64 µg/mL.

In the case of `COC(=O)c1c(Oc2cc(C)cc(O)c2C(=O)O)c(OC)cc(O)c1[N+](=O)[O-]`, the MIC95 is above 64 µg/mL.

A further experiment has as its system Staphylococcus aureus. Briefly: Antibacterial activity against methicillin-resistant Staphylococcus aureus MB5393. Format: functional. The procedure, abridged: (§2)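 Compounds twofold serially diluted in DMSO, 10 concentrations starting at 64 μg/mL. Growth inhibition read after overnight incubation. MIC taken as the lowest concentration inhibiting ≥95% of growth. Assay robustness RZ′ factor 0.89–0.97.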
Compound `COC(=O)c1c(Oc2cc(C)cc(O)c2C(=O)OCC(C)C(=O)O)c(OC)cc(O)c1[N+](=O)[O-]` (configuration not stated) came in with an MIC95 above 64 µg/mL.

`COC(=O)c1c(Oc2cc(C)cc(O)c2C(=O)OC(C)C(=O)O)c(OC)cc(O)c1[N+](=O)[O-]` (configuration not stated) registered an MIC95 above 64 µg/mL.

`COC(=O)c1c(Oc2cc(C)cc(O)c2C(=O)OCC(C)C(=O)OC)c(OC)cc(O)c1[N+](=O)[O-]` (configuration not stated) yielded an MIC95 above 64 µg/mL.

The compound `COC(=O)c1c(Oc2cc(C)cc(O)c2C(=O)O)c(OC)cc(O)c1[N+](=O)[O-]` displayed an MIC95 above 64 µg/mL.

A further experiment has as its system Staphylococcus aureus. Briefly: Antibacterial activity against methicillin-sensitive Staphylococcus aureus EPI167. Format: functional. The procedure, abridged:
as §2
Take `COC(=O)c1c(Oc2cc(C)cc(O)c2C(=O)OCC(C)C(=O)O)c(OC)cc(O)c1[N+](=O)[O-]` (configuration not stated): the MIC95 was above 64 µg/mL.

`COC(=O)c1c(Oc2cc(C)cc(O)c2C(=O)OC(C)C(=O)O)c(OC)cc(O)c1[N+](=O)[O-]` (configuration not stated) came in with an MIC95 above 64 µg/mL.

`COC(=O)c1c(Oc2cc(C)cc(O)c2C(=O)OCC(C)C(=O)OC)c(OC)cc(O)c1[N+](=O)[O-]` (configuration not stated) gave an MIC95 above 64 µg/mL.

In the case of `COC(=O)c1c(Oc2cc(C)cc(O)c2C(=O)O)c(OC)cc(O)c1[N+](=O)[O-]`, the MIC95 is above 64 µg/mL.

In the next experiment the test system is Pseudomonas aeruginosa. Briefly: Antibacterial activity against Pseudomonas aeruginosa PAO1. It counts as functional. The procedure, abridged:
as §1
`COC(=O)c1c(Oc2cc(C)cc(O)c2C(=O)OCC(C)C(=O)O)c(OC)cc(O)c1[N+](=O)[O-]` (configuration not stated) showed an MIC95 above 64 µg/mL.

In the case of `COC(=O)c1c(Oc2cc(C)cc(O)c2C(=O)OC(C)C(=O)O)c(OC)cc(O)c1[N+](=O)[O-]` (configuration not stated), the MIC95 is above 64 µg/mL.

Turning to `COC(=O)c1c(Oc2cc(C)cc(O)c2C(=O)OCC(C)C(=O)OC)c(OC)cc(O)c1[N+](=O)[O-]` (configuration not stated), the MIC95 is above 64 µg/mL.

The compound `COC(=O)c1c(Oc2cc(C)cc(O)c2C(=O)O)c(OC)cc(O)c1[N+](=O)[O-]` gave an MIC95 above 64 µg/mL.

In another experiment the test system is Aspergillus fumigatus. Briefly: Antifungal activity against Aspergillus fumigatus ATCC46645. Format: functional. The procedure, abridged: as §1
`COC(=O)c1c(Oc2cc(C)cc(O)c2C(=O)OCC(C)C(=O)O)c(OC)cc(O)c1[N+](=O)[O-]` (configuration not stated): the MIC95 is above 64 µg/mL.

Compound `COC(=O)c1c(Oc2cc(C)cc(O)c2C(=O)OC(C)C(=O)O)c(OC)cc(O)c1[N+](=O)[O-]` (configuration not stated) showed an MIC95 above 64 µg/mL.

For the compound `COC(=O)c1c(Oc2cc(C)cc(O)c2C(=O)OCC(C)C(=O)OC)c(OC)cc(O)c1[N+](=O)[O-]` (configuration not stated), the MIC95 is above 64 µg/mL.

Compound `COC(=O)c1c(Oc2cc(C)cc(O)c2C(=O)O)c(OC)cc(O)c1[N+](=O)[O-]` showed an MIC95 above 64 µg/mL.

The test system of the next experiment is Candida albicans. Description: Antifungal activity against Candida albicans MY1055. Format: functional. The procedure, abridged:
as §1
The compound `COC(=O)c1c(Oc2cc(C)cc(O)c2C(=O)OCC(C)C(=O)O)c(OC)cc(O)c1[N+](=O)[O-]` (configuration not stated) had an MIC95 above 64 µg/mL.

`COC(=O)c1c(Oc2cc(C)cc(O)c2C(=O)OC(C)C(=O)O)c(OC)cc(O)c1[N+](=O)[O-]` (configuration not stated): the MIC95 is above 64 µg/mL.

In turn, `COC(=O)c1c(Oc2cc(C)cc(O)c2C(=O)OCC(C)C(=O)OC)c(OC)cc(O)c1[N+](=O)[O-]` (configuration not stated) returned an MIC95 above 64 µg/mL.

For `COC(=O)c1c(Oc2cc(C)cc(O)c2C(=O)O)c(OC)cc(O)c1[N+](=O)[O-]`, the MIC95 was above 64 µg/mL.

The subject of the next experiment is Acinetobacter baumannii. Description: Antibacterial activity against Acinetobacter baumannii CL 5973. It counts as functional. The procedure, abridged: as §1
Consider `COC(=O)c1c(Oc2cc(C)cc(O)c2C(=O)OCC(C)C(=O)O)c(OC)cc(O)c1[N+](=O)[O-]` (configuration not stated), for which the MIC95 was above 64 µg/mL.

`COC(=O)c1c(Oc2cc(C)cc(O)c2C(=O)OC(C)C(=O)O)c(OC)cc(O)c1[N+](=O)[O-]` (configuration not stated) gave an MIC95 above 64 µg/mL.

`COC(=O)c1c(Oc2cc(C)cc(O)c2C(=O)OCC(C)C(=O)OC)c(OC)cc(O)c1[N+](=O)[O-]` (configuration not stated): the MIC95 is above 64 µg/mL.

The compound `COC(=O)c1c(Oc2cc(C)cc(O)c2C(=O)O)c(OC)cc(O)c1[N+](=O)[O-]` gave an MIC95 above 64 µg/mL.
